According to article PMC6008205 (Journal of controlled release : official journal of the …, 2018):

How the values were obtained:
[1] = Dynamic light scattering particle size and PDI of CSPNs; type: physicochemical; settings: DLS in ultrapure water, peptide nanodrills 0.4 mM, triplicate
In short: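 Nanodrills formed spontaneously on vortexing peptide in ultrapure water or PBS pH 7.4. They were measured at 0.4 mM by dynamic light scattering in a quartz cuvette after 2 min equilibration. Measurements were done in triplicate and reported as arithmetic mean ± standard deviation.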

[2] = ANS spectrofluorimetric analysis of hydrophobic regions; type: physicochemical; settings: ANS 0.2 µM, CSPNs 2–16 µM, excitation 356 nm; relative to 2F-RT
In short: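 Test peptides were dissolved in water at 2–16 µM, and the ANS probe was added at 0.2 µM. Spectra were read on a fluorescence microplate reader at ambient temperature, with excitation at 356 nm and emission scanned from 380–600 nm. All measurements were done in triplicate and reported as arithmetic mean ± standard deviation.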

[3] = Tapping mode AFM analysis of nanodrill size and mechanical stability; settings: tapping mode AFM on mica under water, 400 µM peptide solution

PDI [1]: 0.434
Mean ANS fluorescence intensity compared to 2F-RT [2]: five-fold increase
Aspect ratio by AFM [3]: 6.2±3.9
Nanodrill size (length) by AFM [3]: 105±67 nm
Substance: FFF--(RADA)2-Tat [3F-RT]
